Results taken from ChEMBL document CHEMBL1649566, “In vitro activity of antifolate and polymorphism in dihydrofolate reductase of Plasmodium falciparum isolates from the Kenyan coast: emergence of parasites with Ile-164-Leu mutation” (Antimicrob Agents Chemother, 2009).

Assays:
Type in all cases: functional, organism-based
Plasmodium falciparum [1] = test: Antimalarial activity against Plasmodium falciparum Kenyan isolates by [3H]hypoxanthine incorporation assay
Plasmodium falciparum [2] = test: Antimalarial activity against pyrimethamine-sensitive Plasmodium falciparum 3D7 expressing wild type DHFR by [3H]hypoxanthine incorporation assay
Plasmodium falciparum [3] = test: Antimalarial activity against pyrimethamine-resistant Plasmodium falciparum V1S expressing DHFR quadruple mutant with point mutations at codons 108, 51, 59 and 164 gene by [3H]hypoxanthine incorporation assay
Plasmodium falciparum [4] = test: Antimalarial activity against Plasmodium falciparum isolate Kil-164 expressing DHFR Ser108Asn, Asn51Ile, Cys59Arg and Ile164Leu quadruple mutant by [3H]hypoxanthine incorporation assay
Outline: (§1)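 Kenyan isolates (Kilifi, 2006–2008) adapted to long-term in vitro culture; dhfr codons 108, 51, 59, 164 genotyped by PCR-RFLP. Cultured in RPMI 1640 with 10% human serum, 25 mM bicarbonate, 2 mM glutamine, 25 mM HEPES, 5 nM para-aminobenzoic acid, 23 nM folic acid, in washed human erythrocytes. Graded drug concentrations; [3H]hypoxanthine incorporation; IC50 by nonlinear regression of dose-response.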

Plasmodium falciparum [5] = test: Antimalarial activity against Plasmodium falciparum Kenyan isolates expressing DHFR Ser108Asn and Cys59Arg or Ser108Asn and Asn51Ile double mutant by [3H]hypoxanthine incorporation assay; outline: as §1
Plasmodium falciparum [6] = test: Antimalarial activity against Plasmodium falciparum Kenyan isolates expressing DHFR Ser108Asn, Asn51Ile and Cys59Arg triple mutant by [3H]hypoxanthine incorporation assay; outline: as §1

Q: Which results are given for CCc1nc(N)nc(N)c1-c1ccc(Cl)cc1 [PYRIMETHAMINE]?
A: IC50 (Plasmodium falciparum [1]): 733 nM; IC50 (Plasmodium falciparum [2]): 3.9 nM; IC50 (Plasmodium falciparum [3]): 6930 nM

Q: Which results are given for CN(Cc1cnc2nc(N)nc(N)c2n1)c1ccc(C(=O)N[C@@H](CCC(=O)O)C(=O)O)cc1 [METHOTREXATE]?
A: IC50 (Plasmodium falciparum [1]): 83.6 nM; IC50 (Plasmodium falciparum [4]): 56.6 nM; IC50 (Plasmodium falciparum [5]): 84.9 nM; IC50 (Plasmodium falciparum [6]): 83.6 nM; IC50 (Plasmodium falciparum [2]): 49.9 nM; IC50 (Plasmodium falciparum [3]): 40 nM

Q: Which IC50 (Plasmodium falciparum [1]) does the source give for COc1cc(NCc2ccc3nc(N)nc(N)c3c2C)cc(OC)c1OC [TRIMETREXATE] here?
A: 30 nM

Q: What about the IC50 (Plasmodium falciparum [4]) of the same molecule?
A: 44.7 nM

Q: And the IC50 (Plasmodium falciparum [5])?
A: 40.9 nM

Q: And the IC50 (Plasmodium falciparum [6])?
A: 20.9 nM

Q: What about the IC50 (Plasmodium falciparum [2]) of the same molecule?
A: 1.9 nM

Q: What about the IC50 (Plasmodium falciparum [3]) of the same molecule?
A: 24.8 nM

Q: How did the IC50 (Plasmodium falciparum [1]) turn out when CC1(C)N=C(N)N=C(N)N1c1ccc(Cl)c(Cl)c1 [CHLORCYCLOGUANIL] was run?
A: 37.8 nM

Q: And the IC50 (Plasmodium falciparum [4])?
A: 87.7 nM

Q: And the IC50 (Plasmodium falciparum [5])?
A: 38.1 nM

Q: What about the IC50 (Plasmodium falciparum [6]) of the same molecule?
A: 40 nM

Q: What about the IC50 (Plasmodium falciparum [2]) of the same molecule?
A: 0.011 nM

Q: And the IC50 (Plasmodium falciparum [3])?
A: 92.3 nM

Q: For COc1cc(Cc2cnc(N)nc2N)cc(OC)c1OC [TRIMETHOPRIM], which IC50 (Plasmodium falciparum [1]) is on record?
A: 29700 nM

Q: What about the IC50 (Plasmodium falciparum [4]) of the same molecule?
A: 155000 nM

Q: And the IC50 (Plasmodium falciparum [5])?
A: 9310 nM

Q: And the IC50 (Plasmodium falciparum [6])?
A: 33700 nM

Q: And the IC50 (Plasmodium falciparum [2])?
A: 407 nM

Q: And the IC50 (Plasmodium falciparum [3])?
A: 102000 nM

Q: CC1(C)N=C(N)N=C(N)N1OCCCOc1cc(Cl)c(Cl)cc1Cl was tested. Which IC50 (Plasmodium falciparum [1]) did it give?
A: 0.072 nM

Q: What about the IC50 (Plasmodium falciparum [4]) of the same molecule?
A: 0.012 nM

Q: What about the IC50 (Plasmodium falciparum [5]) of the same molecule?
A: 0.069 nM

Q: And the IC50 (Plasmodium falciparum [6])?
A: 0.1 nM

Q: What about the IC50 (Plasmodium falciparum [2]) of the same molecule?
A: 0.015 nM

Q: And the IC50 (Plasmodium falciparum [3])?
A: 0.063 nM
